≈ marks a conversion by molar mass, not a printed value. Calls of active or inactive are those of the source. No cut-off for these calls is given here.
Assays:
Candida parapsilosis [1] = experiment: Antifungal activity against Candida parapsilosis ATCC 22019 after 48 hrs in the presence of 10% FBS by broth dilution method; format: functional; conditions: Lodderomyces parapsilosis, ATCC 22019, 48 h
Candida albicans [2] = experiment: Ratio of MIC80 for voriconazole resistant Candida albicans ATCC 64124 sessile cells to MIC for voriconazole resistant Candida albicans ATCC 64124; format: functional
Candida parapsilosis [3] = experiment: Antifungal activity against Candida parapsilosis ATCC 22019 after 48 hrs by broth dilution method; format: functional
Aspergillus flavus = experiment: Antifungal activity against Aspergillus flavus ATCC MYA-3631 after 48 hrs by broth dilution method; format: functional; conditions: ATCC MYA-3631, 48 h
Candida albicans [4] = experiment: Antifungal activity against itraconazole and fluconazole resistant Candida albicans ATCC MYA-1237 after 48 hrs by broth dilution method; format: functional
In short: (§1)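 CLSI M27-A3 broth microdilution with minor modifications. Overnight YPD culture grown at 35 °C, 200 rpm, adjusted to OD600 0.12, diluted in RPMI 1640 buffered to pH 7.0 with 0.165 M MOPS to a final 1–2 × 10^3 CFU/mL. Test compounds at 0.015–31.3 µg/mL, 48 h at 35 °C, DMSO <1.25%. […] Triplicate.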

Candida albicans [5] = experiment: Antibiofilm activity against voriconazole resistant Candida albicans ATCC 64124 sessile cells incubated for 24 hrs by XTT reduction assay; format: functional; conditions: ATCC 64124, 24 h
In short: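 Strain B grown overnight in YPD broth at 35 °C, diluted to OD600 0.1 (~10^6 CFU/mL), then grown statically for 24 h at 37 °C to form biofilm. Washed with PBS, then drug in RPMI 1640 at 0.12–62.5 µg/mL for 24 h at 37 °C. Read-out: XTT 0.5 mg/mL with menadione 1 µM, 2 h, A490. SMIC50/SMIC80 are 50%/80% decreases versus drug-free biofilm. Duplicate.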

Candida albicans [6] = experiment: Antifungal activity against Candida albicans ATCC 10231 at 7.8 ug/mL incubated for 1 hr by propidium iodide staining-based fluorescence microscopic method; format: functional
In short: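 C. albicans ATCC 10231 grown overnight in YPD broth at 35 °C with shaking at 200 rpm, then transferred to RPMI 1640. Cells were exposed to drug and stained with propidium iodide, which enters only cells with compromised membranes. Uptake was judged by fluorescence microscopy against an untreated control.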

Candida albicans [7] = experiment: Antifungal activity against itraconazole and fluconazole susceptible Candida albicans ATCC MYA-2310 after 48 hrs by broth dilution method; format: functional
Nakaseomyces glabratus [8] = experiment: Antifungal activity against Candida glabrata ATCC 2001 after 48 hrs by broth dilution method; format: functional, CBS 138
Candida albicans [9] = experiment: Antifungal activity against Candida albicans ATCC 10231 after 48 hrs by broth dilution method; format: functional; conditions: ATCC 10231, 48 h
Candida albicans [10] = experiment: Inhibition of 14alpha-demethylase in Candida albicans ATCC 10231 assessed as lanosterol levels at 0.975 ug/mL by GC-MS analysis; set-up: scale not given: the % may be the effect or the level left
In short: (§2)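 C. albicans ATCC 10231 was treated with drug or DMSO (no-drug control). Sterols were extracted and analysed by GC-MS; lanosterol, eburicol, ergosterol and 14α-methyl ergosta-8,24(28)-diene-3β,6α-diol were quantified as percent of sterols.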

Aspergillus nidulans [11] = experiment: Antifungal activity against Aspergillus nidulans ATCC 38163 after 48 hrs in the presence of 10% FBS by broth dilution method; format: functional; conditions: ATCC 38163, 48 h
Candida albicans [12] = experiment: Inhibition of 14alpha-demethylase in Candida albicans ATCC 10231 assessed as ergosterol levels at 0.975 ug/mL by GC-MS analysis; set-up: scale not given: the % may be the effect or the level left; in short: as §2
Candida albicans [13] = experiment: Inhibition of 14alpha-demethylase in Candida albicans ATCC 10231 assessed as eburicol levels at 0.975 ug/mL by GC-MS analysis; set-up: scale not given: the % may be the effect or the level left; in short: as §2
Pichia kudriavzevii = experiment: Antifungal activity against Candida krusei ATCC 6258 after 48 hrs by broth dilution method; format: functional
In short: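 Yeasts tested per CLSI M27-A3 with minor changes. An overnight YPD culture (35 °C, 200 rpm) was adjusted to OD600 0.12 and diluted in MOPS-buffered RPMI 1640 (pH 7.0) to a final 1–2 × 10^3 CFU/mL. Compounds 0.015–31.3 µg/mL, DMSO <1.25%.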

Candida albicans [14] = experiment: Antifungal activity against itraconazole and fluconazole susceptible Candida albicans ATCC MYA-2876 after 48 hrs by broth dilution method; format: functional
Candida albicans [15] = experiment: Antifungal activity against Candida albicans ATCC 64124 after 48 hrs by broth dilution method; format: functional; in short: as §1
Candida albicans [16] = experiment: Antifungal activity against itraconazole and fluconazole resistant Candida albicans ATCC 90819 after 48 hrs by broth dilution method; format: functional; in short: as §1
Candida albicans [17] = experiment: Antifungal activity against itraconazole and fluconazole resistant Candida albicans ATCC MYA-1003 after 48 hrs by broth dilution method; format: functional; in short: as §1
[18] = Aqueous solubility of the compound; format: physicochemical; conditions: buffer
Aspergillus nidulans [19] = experiment: Antifungal activity against Aspergillus nidulans ATCC 38163 after 48 hrs by broth dilution method; format: functional
In short: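 A. nidulans run per CLSI M38-A2. PDA spores were filtered through glass wool and counted by hemocytometer. Test range 0.03–31.3 µg/mL in MOPS-buffered RPMI 1640 (pH 7.0), final 5 × 10^5 CFU/mL.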

Candida albicans [20] = experiment: Inhibition of 14alpha-demethylase in Candida albicans ATCC 10231 assessed as 14alpha-methyl ergosta-8,24(28)-dien-3beta,6alpha-diol levels at 0.975 ug/mL by GC-MS analysis; set-up: scale not given: the % may be the effect or the level left; in short: as §2
Aspergillus terreus = experiment: Antifungal activity against Aspergillus terreus ATCC MYA-3633 after 48 hrs by broth dilution method; format: functional
In short: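 Molds tested per CLSI M38-A2. Spores were harvested from sporulating PDA cultures by filtering through glass wool and counted on a hemocytometer. Serial dilutions (0.03–31.3 µg/mL) were made in RPMI 1640 buffered to pH 7.0 with 0.165 M MOPS, final inoculum 5 × 10^5 CFU/mL.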

Candida albicans [21] = experiment: Antifungal activity against Candida albicans ATCC 10231 after 48 hrs in the presence of 10% FBS by broth dilution method; format: functional; conditions: ATCC 10231, 48 h
[22] = Solubility of the compound in DMSO; format: physicochemical
Candida albicans [23] = experiment: Inhibition of 14alpha-demethylase in Candida albicans ATCC 10231 assessed as total sterol levels at 0.975 ug/mL by GC-MS analysis; set-up: scale not given: the % may be the effect or the level left; in short: as §2
Candida albicans [24] = experiment: Inhibition of 14alpha-demethylase in Candida albicans ATCC 10231 assessed as eburicol levels at 0.12 ug/mL by GC-MS analysis; set-up: scale not given: the % may be the effect or the level left
In short: (§3)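 Sterols were extracted from treated C. albicans ATCC 10231 (strain A) cells and profiled by GC-MS. Each sterol (lanosterol, ergosterol, eburicol, 14α-methyl ergosta-8,24(28)-diene-3β,6α-diol) is reported as a percentage of the sterol composition. A DMSO-treated culture served as the no-drug comparison.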

Candida albicans [25] = experiment: Fungistatic activity against Candida albicans ATCC 10231 at 1 to 4 times MIC incubated for 24 hrs by time kill assay; format: functional
In short: (§4)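 Overnight YPD cultures diluted in RPMI 1640 to an inoculum of 1–4 × 10^5 CFU/mL. […] Final volume 4 mL, 35 °C, 200 rpm, 24 h. Sampled at 0, 3, 6, 9, 12 and 24 h, serially diluted and plated on PDA. Colonies counted after 48 h (24 h for strain A). Detection limit 100 CFU/mL. Duplicate.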

Candida albicans [26] = experiment: Inhibition of 14alpha-demethylase in Candida albicans ATCC 10231 assessed as ergosterol levels at 0.12 ug/mL by GC-MS analysis; set-up: scale not given: the % may be the effect or the level left; in short: as §3
Candida albicans [27] = experiment: Inhibition of 14alpha-demethylase in Candida albicans ATCC 10231 assessed as total sterol levels at 0.12 ug/mL by GC-MS analysis; set-up: scale not given: the % may be the effect or the level left
Candida albicans [28] = experiment: Inhibition of 14alpha-demethylase in Candida albicans ATCC 10231 assessed as lanosterol levels at 0.12 ug/mL by GC-MS analysis; set-up: scale not given: the % may be the effect or the level left; in short: as §3
Candida albicans [29] = experiment: Inhibition of 14alpha-demethylase in Candida albicans ATCC 10231 assessed as 14alpha-methyl ergosta-8,24(28)-dien-3beta,6alpha-diol levels at 0.12 ug/mL by GC-MS analysis; set-up: scale not given: the % may be the effect or the level left; in short: as §3
Nakaseomyces glabratus [30] = experiment: Fungistatic activity against Candida glabrata ATCC 2001 at 4 times MIC incubated for 24 hrs by time kill assay; format: functional; conditions: CBS 138; in short: as §4
Candida parapsilosis [31] = experiment: Fungistatic activity against Candida parapsilosis ATCC 22019 at 1 to 4 times MIC incubated for 24 hrs by time kill assay; format: functional; in short: as §4

Q: What does the source list for `CCCCCCCCCCCCN1CCN(CC(O)(Cn2cncn2)c2ccc(Cl)cc2Cl)CC1` (stereo not given)?
A: MIC (Candida parapsilosis [1]): 0.24 µg/mL; Ratio (Candida albicans [2]): 2 - 4; MIC (Candida parapsilosis [3]; Lodderomyces parapsilosis, ATCC 22019, 48 h): 0.46 µM (≈ 0.241 µg/mL); MIC (Aspergillus flavus): 7.4 µM (≈ 3.88 µg/mL); MIC (Candida albicans [4]; Candida albicans, ATCC MYA-1237, 48 h): 7.4 µM (≈ 3.88 µg/mL); MIC50 (Candida albicans [5]): 15.6 µg/mL (≈ 29.7 µM); MIC80 (Candida albicans [5]): 31.3 µg/mL (≈ 59.7 µM); Activity (Candida albicans [6]): inactive; MIC (Candida albicans [7]; Candida albicans, ATCC MYA-2310, 48 h): 7.4 µM (≈ 3.88 µg/mL); MIC (Nakaseomyces glabratus [8]; Nakaseomyces glabratus, CBS 138, 48 h): 1.9 µM (≈ 0.997 µg/mL); MIC (Candida albicans [9]): 3.7 µM (≈ 1.94 µg/mL); Activity (Candida albicans [10]): 29.5%; MIC (Aspergillus nidulans [11]): 3.9 µg/mL; Activity (Candida albicans [12]): 50.6%; Activity (Candida albicans [13]): 1.15%; MIC (Pichia kudriavzevii; Pichia kudriavzevii, ATCC 6258, 48 h): 3.7 µM (≈ 1.94 µg/mL); MIC (Candida albicans [14]; Candida albicans, ATCC MYA-2876, 48 h): 7.4 µM (≈ 3.88 µg/mL); MIC (Candida albicans [15]; Candida albicans, ATCC 64124, 48 h): 14.9 µM (≈ 7.82 µg/mL); MIC (Candida albicans [16]; Candida albicans, ATCC 90819, 48 h): 7.4 µM (≈ 3.88 µg/mL); MIC (Candida albicans [17]; Candida albicans, ATCC MYA-1003, 48 h): 3.7 µM (≈ 1.94 µg/mL); solubility [18]: Soluble; MIC (Aspergillus nidulans [19]; Aspergillus nidulans, ATCC 38163, 48 h): 3.7 µM (≈ 1.94 µg/mL); Activity (Candida albicans [20]): 11.1%; MIC (Aspergillus terreus; Aspergillus terreus, ATCC MYA-3633, 48 h): 3.7 µM (≈ 1.94 µg/mL); MIC (Candida albicans [21]): 1.95 µg/mL; solubility [22]: Soluble; Activity (Candida albicans [23]): 3.56 to 4.08%

Q: For `C[C@@H](c1ncncc1F)[C@](O)(Cn1cncn1)c1ccc(F)cc1F` [VORICONAZOLE], which Activity (Candida albicans [24]) is on record?
A: 2.14%

Q: And the MIC (Candida parapsilosis [1])?
A: 0.015 µg/mL

Q: What about the “MIC=<50” value (Candida parapsilosis [3]) of the same compound?
A: <0.06 µM

Q: What about the Activity (Candida albicans [25]) of the same compound?
A: Active

Q: What about the “MIC=<50” value (Candida albicans [4]) of the same compound?
A: 22.3 µM (≈ 7.79 µg/mL)

Q: What about the MIC50 (Candida albicans [5]) of the same compound?
A: 62.5 µg/mL (≈ 179 µM)

Q: And the MIC80 (Candida albicans [5])?
A: 62.5 µg/mL (≈ 179 µM)

Q: What about the Activity (Candida albicans [26]) of the same compound?
A: 64.9%

Q: And the “MIC=<50” value (Candida albicans [7])?
A: 2.8 µM (≈ 0.978 µg/mL)

Q: And the “MIC=<50” value (Nakaseomyces glabratus [8])?
A: 0.17 µM (≈ 0.0594 µg/mL)

Q: And the Activity (Candida albicans [27])?
A: 1.56 to 2.79%

Q: What about the MIC (Aspergillus nidulans [11]) of the same compound?
A: 0.12 µg/mL

Q: What about the Activity (Candida albicans [28]) of the same compound?
A: 18.5%

Q: And the Activity (Candida albicans [29])?
A: 10.1%

Q: And the “MIC=<50” value (Pichia kudriavzevii)?
A: 0.34 µM (≈ 0.119 µg/mL)

Q: What about the “MIC=<50” value (Candida albicans [14]) of the same compound?
A: 5.6 µM (≈ 1.96 µg/mL)

Q: And the “MIC=<50” value (Candida albicans [15])?
A: 11.2 µM (≈ 3.91 µg/mL)

Q: And the “MIC=<50” value (Candida albicans [16])?
A: 5.6 µM (≈ 1.96 µg/mL)

Q: And the “MIC=<50” value (Candida albicans [17])?
A: 5.6 µM (≈ 1.96 µg/mL)

Q: What about the “MIC=<50” value (Aspergillus nidulans [19]) of the same compound?
A: 0.34 µM (≈ 0.119 µg/mL)

Q: What about the Activity (Nakaseomyces glabratus [30]) of the same compound?
A: Active

Q: And the “MIC=<50” value (Aspergillus terreus)?
A: 0.34 µM (≈ 0.119 µg/mL)

Q: What about the Activity (Candida parapsilosis [31]) of the same compound?
A: Active

Reference: ChEMBL document CHEMBL4024783, “Alkylated Piperazines and Piperazine-Azole Hybrids as Antifungal Agents” (J Med Chem, 2018)
